One block for each molecule: values may come before it. Square brackets hold non-standard residues; d marks the D form. Peptide text beside a SMILES is read from it. * marks the point of attachment. FITC = O=C1OC2(c3ccc(O)cc3Oc3cc(O)ccc32)c2ccc(NC(=S)*)cc21; βAla = NCCC(=O)O
Columns and labels:
DU145 cells [1] = assay: MTT proliferation assay, DU145; type: cell-based; conditions: 72 h
Procedure, shortened: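 DU145 cells seeded at 1500 per well in RPMI 1640 with 5% FBS. After 24 h, medium changed and peptide added for 72 h. MTT added (1 mg/mL final) for 4 h, then formazan dissolved in 2-propanol–HCl. Metabolic activity normalised to vehicle (bidistilled water, 0.1% DMSO). IC50 from curve fitting; tabulated IC50 are means of five independent experiments.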

LNCaP cells [2] = assay: MTT proliferation assay, LNCaP; type: cell-based; conditions: 72 h
Procedure, shortened: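 LNCaP cells seeded at 2500 per well on poly-lysine-coated plates in RPMI 1640 with 10% FBS. Medium changed after 24 h, then peptide exposure for 72 h. MTT (1 mg/mL final) incubated 4 h; formazan dissolved in 2-propanol–HCl. Signal normalised to vehicle-treated cells (water, 0.1% DMSO).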

LNCaP cells [3] = assay: Cell cycle analysis; type: cell-based; conditions: 200 μM, 96 h
Procedure, shortened: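 LNCaP cells (4 × 10^5 per 10 cm dish) grown 24 h untreated, then given vehicle (0.1% DMSO) or 100 or 200 μM peptide in 10% FBS medium for 96 h, with medium changed every 24 h. Cells trypsinised, fixed in ice-cold ethanol (30 min, room temperature), and stained with propidium iodide plus RNaseA in HEPES pH 7.2 buffer. Flow cytometry: ≥10000 gated singlets. Phase percentages taken from living cells. Three experiments in duplicate; unpaired two-tailed t test.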

amino-peptidases = assay: Stability of the peptide to amino-peptidases; type: in vitro ADME; conditions: N-terminal Leu replaced by DLeu, versus ML-peptide; unpublished data
DU145 cells [4] = assay: Cellular uptake of FITC peptides by FACS; type: cell-based; conditions: for geometric mean of the distribution (GeoMean), range over both wash conditions: DU145, 10 μM FITC peptide, 1 h, FACS
Procedure, shortened: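 DU145 cells (4 × 10^5) incubated 1 h in serum-free RPMI with 10 μM FITC-labelled peptide, then pelleted. Pellets washed twice with 0.05% trypsin, 5 min at 37 °C, to strip membrane-bound label. Propidium iodide (10 μg/mL, 2 min) excluded membrane-damaged cells. At least 10000 events acquired per sample, excluding clumps and debris. Uptake reported as geometric mean fluorescence.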

[5] = biological target: T1, P6 Arg hexapeptide inhibitor; assay: enzyme inhibition assay
T1 chain: RLRVKR

[6] = biological target: T2, P6 Leu hexapeptide inhibitor; assay: enzyme inhibition assay
T2 chain: LLRVKR

[7] = biological target: T3, P6 Lys hexapeptide inhibitor; assay: enzyme inhibition assay
T3 chain: KLRVKR

PC7 prodomain prodomain = biological target: T4, PC7 prodomain prodomain (Homo sapiens, UniProt Q16549); assay: enzyme inhibition assay
T4 chain: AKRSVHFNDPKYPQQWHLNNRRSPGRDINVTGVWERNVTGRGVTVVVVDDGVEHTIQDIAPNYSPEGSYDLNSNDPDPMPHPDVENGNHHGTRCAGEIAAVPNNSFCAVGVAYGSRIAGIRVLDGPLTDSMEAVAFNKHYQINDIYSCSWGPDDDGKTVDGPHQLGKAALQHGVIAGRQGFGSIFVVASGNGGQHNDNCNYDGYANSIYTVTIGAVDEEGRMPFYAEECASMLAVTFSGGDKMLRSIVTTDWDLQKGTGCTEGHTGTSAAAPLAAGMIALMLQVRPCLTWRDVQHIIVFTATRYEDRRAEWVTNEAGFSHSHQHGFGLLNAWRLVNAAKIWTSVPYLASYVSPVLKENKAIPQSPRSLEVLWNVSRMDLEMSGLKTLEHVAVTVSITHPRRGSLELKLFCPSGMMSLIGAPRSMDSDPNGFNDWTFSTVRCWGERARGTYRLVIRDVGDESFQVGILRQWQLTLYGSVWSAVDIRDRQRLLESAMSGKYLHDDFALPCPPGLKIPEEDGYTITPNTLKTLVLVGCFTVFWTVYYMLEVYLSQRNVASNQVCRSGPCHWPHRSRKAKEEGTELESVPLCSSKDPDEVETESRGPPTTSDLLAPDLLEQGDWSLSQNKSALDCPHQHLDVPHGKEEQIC

Molecule: CC(=O)N[C@@H](CC(C)C)C(=O)N[C@@H](CC(C)C)C(=O)N[C@@H](CC(C)C)C(=O)N[C@@H](CC(C)C)C(=O)N[C@@H](CCCNC(=N)N)C(=O)N[C@H](C(=O)N[C@@H](CCCCN)C(=O)N[C@H](CCCNC(=N)N)C(N)=O)C(C)C [Ac-LLLLRVK[DArg]-NH2] (Ac-LLLLRVK[dR]-NH2)
inhibition of proliferation (DU145 cells [1]): poor proliferation inhibitor
inhibition of proliferation (LNCaP cells [2]): poor proliferation inhibitor

stability of the peptide to amino-peptidases (amino-peptidases): improved stability
Molecule: CC(=O)N[C@H](CC(C)C)C(=O)N[C@@H](CC(C)C)C(=O)N[C@@H](CC(C)C)C(=O)N[C@@H](CC(C)C)C(=O)N[C@@H](CCCNC(=N)N)C(=O)N[C@H](C(=O)N[C@@H](CCCCN)C(=O)N[C@@H](CCCNC(=N)N)C(N)=O)C(C)C [Ac-[DLeu]LLLRVKR-NH2]
increase in the G0/G1 population (LNCaP cells [3]): 10%

Molecule: CC(=O)N[C@@H](CCCNC(=N)N)C(=O)N[C@@H](C)C(=O)N[C@@H](CCCNC(=N)N)C(=O)N[C@@H](CCCNC(=N)N)C(=O)N[C@@H](CCCNC(=N)N)C(=O)N[C@@H](CCCCN)C(=O)N[C@@H](CCCCN)C(=O)N[C@@H](CCCNC(=N)N)C(=O)N[C@H](C(N)=O)[C@@H](C)O [reference compound]
inhibition of proliferation (DU145 cells [1]): no antiproliferative effects
inhibition of proliferation (LNCaP cells [2]): no antiproliferative effects

Molecule: FITC-C8-LLLLRVKR-NH2 ({FITC-C8}-LLLLRVKR-NH2)
geometric mean of the distribution (GeoMean), range over both wash conditions (DU145 cells [4]): 260.08–261.95
GeoMean compared to the control FITC-β-Ala-ML-peptide (DU145 cells [4]; DU145, FACS): 5 fold

Molecule: FITC-[β-Ala]-LLLLRVKR-NH2 ({FITC-βAla}-LLLLRVKR-NH2)
geometric mean of the distribution (GeoMean), range over both wash conditions (DU145 cells [4]): 48.90–52.82

Ki [5]: 40 nM
Ki [6]: 49 nM
Ki [7]: 37 nM
Ki (PC7 prodomain prodomain): 0.34 nM
B1: PACE4 (protein)
chain: QVRSDPQALYFNDPIWSNMWYLHCGDKNSRCRSEMNVQAAWKRGYTGKNVVVTILDDGIERNHPDLAPNYDSYASYDVNGNDYDPSPRYDASNENKHGTRCAGEVAASANNSYCIVGIAYNAKIGGIRMLDGDVTDVVEAKSLGIRPNYIDIYSASWGPDDDGKTVDGPGRLAKQAFEYGIKKGRQGLGSIFVWASGNGGREGDYCSCDGYTNSIYTISVSSATENGYKPWYLEECASTLATTYSSGAFYERKIVTTDLRQRCTDGHTGTSVSAPMVAGIIALALEANSQLTWRDVQHLLVKTSRPAHLKASDWKVNGAGHKVSHFYGFGLVDAEALVVEAKKWTAVPSQHMCVAASDKRPRSIPLVQVLRTTALTSACAEHSDQRVVYLEHVVVRTSISHPRRGDLQIYLVSPSGTKSQLLAKRLLDLSNEGFTNWEFMTVHCWGEKAEGQWTLEIQDLPSQVRNPEKQGKLKEWSLILYGTAEHPYHTFSAHQSRSRMLELSAPELEPPKAALSPSQVEVPEDEEDYTAQSTPGSANILQTSVCHPECGDKGCDGPNADQCLNCVHFSLGSVKTSRKCVSVCPLGYFGDTAARRCRRCHKGCETCSSRAATQCLSCRRGFYHHQEMNTCVTLCPAGFYADESQKNCLKCHPSCKKCVDEPEKCTVCKEGFSLARGSCIPDCEPGTYFDSELIRCGECHHTCGTCVGPGREECIHCAKNFHFHDWKCVPACGEGFYPEEMPGLPHKVCRRCDENCLSCAGSSRNCSRCKTGFTQLGTSCITNHTCSNADETFCEMVKSNRLCERKLFIQFCCRTCLLAG

— article PMC3523546 (Journal of Medicinal Chemistry, 2012)
